Measured values: ChEMBL document CHEMBL4118029, “Marine Terpenoid Diacylguanidines: Structure, Synthesis, and Biological Evaluation of Naturally Occurring Actinofide and Synthetic Analogues” (2017)

Experiments:
Hs 683 = assay: Growth inhibition of human Hs683 cells after 72 hrs by MTT assay; assay type: functional; details: Hs 683, 72 h
Outline: (§1)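 Cells were grown in RPMI with 10% heat-inactivated fetal bovine serum, 4 mM glutamine, 100 μg/mL gentamicin and penicillin–streptomycin (200 units/mL and […]). They were cultured with compound for 72 h, then read by MTT colorimetric assay. GI50 is the concentration cutting growth by 50% relative to untreated control.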

U373 MG = assay: Growth inhibition of human U373 cells after 72 hrs by MTT assay; assay type: functional, U-373MG ATCC; outline: as §1
MCF7 = assay: Growth inhibition of human MCF7 cells after 72 hrs by MTT assay; assay type: functional; details: MCF7, 72 h; outline: as §1
A549 = assay: Growth inhibition of human A549 cells after 72 hrs by MTT assay; assay type: functional; details: A549, 72 h; outline: as §1
SK-MEL-28 = assay: Growth inhibition of human SK-MEL-28 cells after 72 hrs by MTT assay; assay type: functional; details: SK-MEL-28, 72 h; outline: as §1
B16-F10 = assay: Growth inhibition of mouse B16F10 cells after 72 hrs by MTT assay; assay type: functional; details: B16-F10, 72 h; outline: as §1

Row | GI50 (MCF7) | GI50 (A549) | GI50 (SK-MEL-28) | GI50 (B16-F10) | Structure (SMILES) | GI50 (Hs 683) | GI50 (U373 MG)
1 | 4 µM | 1.7 µM | 3.2 µM | – | COc1cc([C@@H]2c3cc4c(cc3[C@@H](O[C@@H]3O[C@@H]5CO[C@@H](C)O[C@H]5[C@H](O)[C@H]3O)[C@H]3COC(=O)[C@H]23)OCO4)cc(OC)c1O [ETOPOSIDE] | 1.5 µM | 24.9 µM
2 | 22 µM | 13.7 µM | 20.1 µM | 9.2 µM | CC(C)=CCC/C(C)=C/CC/C(C)=C/C(=O)NC(=N)N | 10 µM | 21 µM
3 | 52.2 µM | 76.5 µM | 56.3 µM | 17.1 µM | CC(C)=CCC/C(C)=C/C(=O)NC(=N)N | 39.4 µM | 46 µM
4 | 51.2 µM | 38.9 µM | 57.3 µM | 18.9 µM | CC(C)=CCC/C(C)=C/CC/C(C)=C/C(=O)NC(=N)NC(=O)/C=C(\C)CCC=C(C)C | 37.4 µM | 35 µM
5 | 59.7 µM | 75.6 µM | > 100 µM | 21.3 µM | CC(C)=CC(=O)NC(=N)NC(=O)C=C(C)C | 60.3 µM | 45.6 µM
6 | 41.5 µM | 37.4 µM | 53.4 µM | 25 µM | CC(C)=CCC/C(C)=C/C(=O)NC(=N)NC(=O)C=C(C)C | 31.5 µM | 36.2 µM
7 | 23.4 µM | 23.4 µM | 24.2 µM | 7.5 µM | CC(C)=CCC/C(C)=C/CC/C(C)=C/C(=O)NC(=N)NC(=O)C=C(C)C | 8.3 µM | 15.7 µM
8 | > 100 µM | > 100 µM | > 100 µM | 92.8 µM | CC(C)=CC(=O)NC(=N)N | > 100 µM | > 100 µM
9 | 30.3 µM | 18.5 µM | 42.7 µM | 5.7 µM | CC(C)=CCC/C(C)=C/CC/C(C)=C/C(=O)NC(=N)NC(=O)/C=C(\C)CC/C=C(\C)CCC=C(C)C | 6.8 µM | 9.2 µM
10 | 42.4 µM | 46.9 µM | 61.9 µM | 23.8 µM | CC(C)=CCC/C(C)=C/C(=O)NC(=N)NC(=O)/C=C(\C)CCC=C(C)C | 32.7 µM | 38.9 µM
11 | 28.1 µM | 29.4 µM | 60.5 µM | 9.6 µM | C=C1CCCC(C)(C)[C@@H]1CC/C(C)=C/C(=O)NC(=N)NC(=O)C=C(C)C | 18.1 µM | 28.8 µM
